The source made the active and inactive calls. The rule behind the calls is not given here.
Experiments:
[1] = Cytotoxicity against HEL assessed as minimum cytotoxic concentration required to cause microscopically detectable alteration in cell morphology; type: cell-based; details: human, HEL cells
Influenza A virus [2] = assay: Antiviral activity against Influenza virus A virus H1N1; type: functional, organism-based
Method in brief: (§1)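 The assay was a cell-based cytopathicity inhibition test on confluent monolayers with serial compound dilutions. EC50 was the concentration that reduced virus-induced cytopathicity by 50%.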

HEL = assay: Cytotoxicity against HEL; type: cell-based; details: human
[3] = tested on: Human immunodeficiency virus 1; assay: Antiviral activity against HIV1 3B infected in human CEM cells assessed as inhibition of virus-induced giant cell formation after 4 to 5 days; type: functional, organism-based; details: CCRF-CEM
Method in brief: (§2)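 CEM cells at about 3 × 10^5 cells/mL were infected with 100 CCID50 of HIV per mL, with compound dilutions present. They were incubated 4–5 days at 37 °C in humidified CO2, and syncytia were scored microscopically. EC50 is the concentration that inhibits giant cell formation by 50%.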

[4] = tested on: Mammalian orthoreovirus 1; assay: Antiviral activity against Reovirus-1; type: functional, organism-based
Method in brief: (§3)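 Confluent HEL, Vero, HeLa or MDCK cell cultures were inoculated with 100 CCID50 of virus alongside varying compound concentrations. Cytopathicity was scored when it reached completion in untreated virus controls. EC50 is the concentration that reduces virus-induced cytopathogenicity by 50%.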

Human betaherpesvirus 5 [5] = assay: Antiviral actiivty against Human herpesvirus 5 Davis infected in HEL assessed as reduction of virus-induced plaque formation; type: functional, organism-based; details: Human betaherpesvirus 5, Davis
Method in brief: (§4)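 HCMV strains AD-169 and Davis were tested on confluent human embryonic lung fibroblast monolayers infected with 100 PFU in the presence of serial compound concentrations. Plaques were counted once formation was complete in untreated infected controls. EC50 is the concentration that cuts plaque formation by 50%.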

Feline coronavirus = assay: Antiviral activity against Feline coronavirus; type: functional, organism-based
Human alphaherpesvirus 1 [6] = assay: Antiviral activity against Herpes simplex virus type 1 KOS; type: functional, organism-based; method in brief: as §3
Human alphaherpesvirus 3 [7] = assay: Antiviral activity against Varicella-zoster virus YS; type: functional, organism-based
Method in brief: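 VZV was assayed by plaque formation. Confluent cell cultures received 10 or 100 PFU with varying compound concentrations, and plaques were recorded once complete in untreated infected controls. EC50 is the concentration that reduces plaque formation by 50%.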

Human alphaherpesvirus 3 [8] = assay: Antiviral activity against Varicella-zoster virus OKA; type: functional; details: strain Oka vaccine
Method in brief: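 Confluent cell monolayers were infected with 10 or 100 PFU of VZV in the presence of serial compound dilutions. Plaque formation was recorded once untreated infected controls reached completion. EC50 was the concentration that reduced plaque formation by 50%.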

Vaccinia virus = assay: Antiviral activity against Vaccinia virus Lederle; type: functional, organism-based; details: Orthopoxvirus vaccinia
Punta Toro virus = assay: Antiviral activity against Punta Toro virus; type: functional, organism-based; method in brief: as §3
Human alphaherpesvirus 2 [9] = assay: Antiviral activity against Herpes simplex virus type 2 G; type: functional, organism-based; details: strain G; method in brief: as §3
Human respirovirus 3 = assay: Antiviral activity against Parainfluenza virus 3; type: functional, organism-based; method in brief: as §3
Human betaherpesvirus 5 [10] = assay: Antiviral actiivty against Human herpesvirus 5 AD169 infected in HEL assessed as reduction of virus-induced plaque formation; type: functional, organism-based; details: Human betaherpesvirus 5, AD169; method in brief: as §4
Coxsackievirus B4 = assay: Antiviral activity against Coxsackie B4 virus; type: functional, organism-based; method in brief: as §3
[11] = tested on: Vesicular stomatitis virus; assay: Antiviral activity against Vesicular stomatitis virus; type: functional, organism-based
Influenza A virus [12] = assay: Antiviral activity against Influenza virus A virus H3N2; type: functional, organism-based; method in brief: as §1
Sindbis virus = assay: Antiviral activity against Sindbis virus; type: functional, organism-based; method in brief: as §3
Influenza B virus = assay: Antiviral activity against Influenza B virus; type: functional, organism-based; method in brief: as §1
[13] = tested on: Respiratory syncytial virus; assay: Antiviral activity against Respiratory syncytial virus Long; type: functional, organism-based; method in brief: as §3
Human alphaherpesvirus 1 [14] = assay: Antiviral activity against thymidine kinase deficient acyclovir-resistant Herpes simplex virus type 1 KOS; type: functional, organism-based
[15] = tested on: Human immunodeficiency virus 2; assay: Antiviral activity against HIV2 ROD infected in human CEM cells assessed as inhibition of virus-induced giant cell formation after 4 to 5 days; type: functional, organism-based; details: ISOLATE ROD, CCRF-CEM; method in brief: as §2
Human alphaherpesvirus 2 [16] = assay: Antiviral activity against Herpes simplex virus type 2 Lyons; type: functional, organism-based; method in brief: as §3

SMILES | MCC [1] [µM] | Activity (Influenza A virus [2]) | Activity [3] | Activity [4] | EC50 (Human betaherpesvirus 5 [5]) [µM] | Activity (Feline coronavirus) | Activity (Human alphaherpesvirus 1 [6]) | Activity (Human alphaherpesvirus 3 [7]) | Activity (Human alphaherpesvirus 3 [8]) | Activity (Vaccinia virus) | Activity (Punta Toro virus) | Activity (Human alphaherpesvirus 2 [9]) | Activity (Human respirovirus 3) | EC50 (Human betaherpesvirus 5 [10]) [µM] | Activity (Coxsackievirus B4) | Activity [11] | Activity (Influenza A virus [12]) | Activity (Sindbis virus) | Activity (Influenza B virus) | Activity [13] | further results
Nc1ccc(OCCCCCn2ccc(=O)[nH]c2=O)cc1 | > 100 | inactive | inactive | inactive | 55 | inactive | inactive | inactive | inactive | inactive | inactive | inactive | inactive | 55 | inactive | inactive | inactive | inactive | inactive | inactive | CC50 (HEL): > 100 µM; Activity (Human alphaherpesvirus 1 [14]): inactive; Activity [15]: inactive; Activity (Human alphaherpesvirus 2 [16]): inactive
O=c1ccn(CCCCOc2ccc(Br)cc2)c(=O)[nH]1 | 100 | inactive | inactive | inactive | > 20 | inactive | inactive | inactive | inactive | inactive | inactive | inactive | inactive | > 20 | inactive | inactive | inactive | inactive | inactive | inactive | Activity (Human alphaherpesvirus 1 [14]): inactive; Activity [15]: inactive; Activity (Human alphaherpesvirus 2 [16]): inactive
O=c1ccn(CCCCCOc2ccc([N+](=O)[O-])cc2)c(=O)[nH]1 | 20 | inactive | inactive | inactive | > 4 | inactive | inactive | inactive | inactive | inactive | inactive | inactive | inactive | > 4 | inactive | inactive | inactive | inactive | inactive | inactive | Activity (Human alphaherpesvirus 1 [14]): inactive; Activity [15]: inactive; Activity (Human alphaherpesvirus 2 [16]): inactive
O=c1ccn(CCCOc2ccc(Br)cc2)c(=O)[nH]1 | > 100 | inactive | inactive | inactive | > 100 | inactive | inactive | inactive | inactive | inactive | inactive | inactive | inactive | > 100 | inactive | inactive | inactive | inactive | inactive | inactive | Activity (Human alphaherpesvirus 1 [14]): inactive; Activity [15]: inactive; Activity (Human alphaherpesvirus 2 [16]): inactive
Nc1ccn(C[C@@H](CO)OCP(=O)(O)O)c(=O)n1 [CIDOFOVIR] | 317 |  |  |  | 1.1 |  |  |  |  |  |  |  |  | 1.3 |  |  |  |  |  |  | CC50 (HEL): 161 µM
O=c1ccn(CCCCCOc2ccc(-c3ccccc3)cc2)c(=O)[nH]1 | 100 | inactive | inactive | inactive | 54 | inactive | inactive | inactive | inactive | inactive | inactive | inactive | inactive | > 20 | inactive | inactive | inactive | inactive | inactive | inactive | Activity (Human alphaherpesvirus 1 [14]): inactive; Activity [15]: inactive; Activity (Human alphaherpesvirus 2 [16]): inactive
Nc1nc(O)c2ncn(COC(CO)CO)c2n1 [GANCICLOVIR] | 394 |  |  |  | 8.3 |  |  |  |  |  |  |  |  |  |  |  |  |  |  |  | CC50 (HEL): 200 µM
O=C(O)c1ccc(OCCCCCn2ccc(=O)[nH]c2=O)cc1 | > 100 | inactive | inactive | inactive | > 100 | inactive | inactive | inactive | inactive | inactive | inactive | inactive | inactive | > 100 | inactive | inactive | inactive | inactive | inactive | inactive | Activity (Human alphaherpesvirus 1 [14]): inactive; Activity [15]: inactive; Activity (Human alphaherpesvirus 2 [16]): inactive
O=c1ccn(CCCCCCOc2ccc(Br)cc2)c(=O)[nH]1 | 20 | inactive | inactive | inactive | > 4 | inactive | inactive | inactive | inactive | inactive | inactive | inactive | inactive | > 4 | inactive | inactive | inactive | inactive | inactive | inactive | Activity (Human alphaherpesvirus 1 [14]): inactive; Activity [15]: inactive; Activity (Human alphaherpesvirus 2 [16]): inactive
O=c1ccn(CCCCCOc2ccc(Cl)cc2)c(=O)[nH]1 | > 100 | inactive | inactive | inactive | > 100 | inactive | inactive | inactive | inactive | inactive | inactive | inactive | inactive | > 100 | inactive | inactive | inactive | inactive | inactive | inactive | Activity (Human alphaherpesvirus 1 [14]): inactive; Activity [15]: inactive; Activity (Human alphaherpesvirus 2 [16]): inactive

Reference: ChEMBL document CHEMBL2396525, “Synthesis and anti-HCMV activity of 1-[ω-(phenoxy)alkyl]uracil derivatives and analogues thereof” (Bioorg Med Chem, 2013)
